Source: ChEMBL document CHEMBL4321823, “Benzyl Phenylsemicarbazides: A Chemistry-Driven Approach Leading to G Protein-Biased Dopamine D4 Receptor Agonists with High Subtype Selectivity” (J Med Chem, 2019)
The source made the active and inactive calls. No cut-off for these calls is given here.

What was measured:
D(2) dopamine receptor = D(2) dopamine receptor (Homo sapiens, UniProt P14416); test: Displacement of [3H] Spiperone from human D2L receptor expressed in CHO cells by competitive radioligand binding assay; type: cell-based
D(4) dopamine receptor [1] = target: T1, D(4) dopamine receptor (Homo sapiens, UniProt P21917); test: Displacement of [3H] Spiperone from human D4.4 receptor expressed in CHO cells by competitive radioligand binding assay; type: cell-based
T1 sequence (P21917 whole entry): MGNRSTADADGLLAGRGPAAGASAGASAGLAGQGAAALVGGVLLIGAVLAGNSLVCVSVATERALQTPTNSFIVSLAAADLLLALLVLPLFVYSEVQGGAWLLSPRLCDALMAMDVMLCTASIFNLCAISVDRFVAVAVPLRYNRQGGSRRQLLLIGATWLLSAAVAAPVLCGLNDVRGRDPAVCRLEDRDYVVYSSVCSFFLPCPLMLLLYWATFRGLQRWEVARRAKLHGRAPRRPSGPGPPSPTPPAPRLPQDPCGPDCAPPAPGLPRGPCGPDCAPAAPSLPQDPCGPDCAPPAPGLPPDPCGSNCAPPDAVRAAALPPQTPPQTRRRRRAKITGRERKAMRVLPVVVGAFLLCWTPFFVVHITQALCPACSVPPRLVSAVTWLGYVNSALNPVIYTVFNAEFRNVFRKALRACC

Homo sapiens [2] = species on record: Homo sapiens; test: Selectivity index, ratio of Ki for displacement of [3H] Spiperone from human D2L receptor expressed in CHO cells to Ki for displacement of [3H] Spiperone from human D4.4 receptor expressed in CHO cells; type: cell-based
How it was run: (§1)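 Competition binding against [3H]spiperone on membranes of CHO cells stably expressing cloned human D2L, D2S, D3 or D4.4 receptors. Ki from monophasic curve fits; mean ± SEM of three to seven experiments, each in triplicate. Selectivity calculated as Ki(D2L, D2S or D3) divided by Ki(D4.4).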

Homo sapiens [3] = species on record: Homo sapiens; test: Selectivity index, ratio of Ki for displacement of [3H] Spiperone from human D2S receptor expressed in CHO cells to Ki for displacement of [3H] Spiperone from human D4.4 receptor expressed in CHO cells; type: cell-based; how it was run: as §1
D(1A) dopamine receptor = D(1A) dopamine receptor (Homo sapiens, UniProt P21728); test: Displacement of [3H] SCH23390 from D1 receptor (unknown origin)
D(1B) dopamine receptor = D(1B) dopamine receptor (Homo sapiens, UniProt P21918); test: Displacement of [3H] SCH23390 from D5 receptor (unknown origin)
[4] = target: T2, Alpha-1A adrenergic receptor (Homo sapiens, UniProt P35348); test: Displacement of [3H] prazosin from alpha1A adrenergic receptor (unknown origin)
T2 sequence (P35348 whole entry): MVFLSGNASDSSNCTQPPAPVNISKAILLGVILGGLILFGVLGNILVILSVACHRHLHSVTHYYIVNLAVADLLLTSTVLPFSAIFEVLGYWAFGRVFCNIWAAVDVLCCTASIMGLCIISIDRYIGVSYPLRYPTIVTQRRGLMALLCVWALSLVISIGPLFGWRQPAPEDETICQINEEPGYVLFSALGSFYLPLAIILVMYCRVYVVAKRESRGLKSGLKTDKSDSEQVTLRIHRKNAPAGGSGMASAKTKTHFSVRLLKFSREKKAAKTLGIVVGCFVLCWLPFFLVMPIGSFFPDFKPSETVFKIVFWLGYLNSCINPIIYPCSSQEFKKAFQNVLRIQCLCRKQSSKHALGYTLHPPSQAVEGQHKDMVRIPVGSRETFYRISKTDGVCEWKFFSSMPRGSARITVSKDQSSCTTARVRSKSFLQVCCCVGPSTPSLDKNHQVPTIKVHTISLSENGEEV

[5] = target: Beta-1 adrenergic receptor (Homo sapiens, UniProt P08588); test: Displacement of [3H] CGP12177 from beta1 adrenergic receptor (unknown origin)
[6] = target: Beta-2 adrenergic receptor (Homo sapiens, UniProt P07550); test: Displacement of [3H] CGP12177 from beta2 adrenergic receptor (unknown origin)
[7] = target: Delta-type opioid receptor (Homo sapiens, UniProt P41143); test: Displacement of [3H] diprenorphine from delta opioid receptor (unknown origin)
[8] = target: Muscarinic acetylcholine receptor M3 (Homo sapiens, UniProt P20309); test: Displacement of [3H] NMS from muscarinic M3 receptor (unknown origin)
How it was run: (§2)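 Radioligand competition binding; Ki given as mean ± SD from two individual experiments, each run in triplicate.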

[9] = target: T3, 5-hydroxytryptamine receptor 1A (Homo sapiens, UniProt P08908); test: Displacement of [3H] WAY100635 from 5HT1A receptor (unknown origin); how it was run: as §2
T3 sequence (P08908 whole entry): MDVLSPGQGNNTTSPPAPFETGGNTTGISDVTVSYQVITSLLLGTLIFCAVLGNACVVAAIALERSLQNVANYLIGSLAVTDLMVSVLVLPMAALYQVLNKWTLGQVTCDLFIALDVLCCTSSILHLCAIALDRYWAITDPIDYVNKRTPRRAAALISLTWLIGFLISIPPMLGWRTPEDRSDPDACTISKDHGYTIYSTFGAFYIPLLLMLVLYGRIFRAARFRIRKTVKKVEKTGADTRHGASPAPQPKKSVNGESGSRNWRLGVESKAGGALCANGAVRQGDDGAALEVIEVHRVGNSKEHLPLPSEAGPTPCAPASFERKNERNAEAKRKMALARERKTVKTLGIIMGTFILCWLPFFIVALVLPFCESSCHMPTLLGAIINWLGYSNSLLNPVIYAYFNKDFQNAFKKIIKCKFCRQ

Homo sapiens [10] = species on record: Homo sapiens; test: Selectivity index, ratio of Ki for displacement of [3H] prazosin from alpha1A adrenergic receptor to Ki for displacement of [3H] Spiperone from human D4.4 receptor expressed in CHO cells; type: cell-based
D(4) dopamine receptor [11] = target: T1, D(4) dopamine receptor; type: cell-based, HEK293
D(4) dopamine receptor [12] = target: T1, D(4) dopamine receptor; test: Antagonist activity at […] D4 receptor (unknown origin) expressed in HEK293 cells co-expressing beta-arrestin2 assessed as inhibition of quinpirole-induced beta-arrestin2 recruitment preincubated for 30 mins followed by quinpirole addition and further incubated for 6 hrs by Path-Hunter assay; type: cell-based
[13] = target: T4, Alpha-1A adrenergic receptor (Homo sapiens) (UniProt P35348); test: Antagonist activity at human alpha1A adrenergic receptor expressed in HEK293T cells assessed as accumulation of inositol monophosphate using d2-labelled IP1 conjugate incubated for 60 mins by HTRF assay; type: functional, cell-based
T4 sequence (whole entry): T2 sequence (P35348 whole entry)

Chain of Beta-1 adrenergic receptor (P08588 whole entry): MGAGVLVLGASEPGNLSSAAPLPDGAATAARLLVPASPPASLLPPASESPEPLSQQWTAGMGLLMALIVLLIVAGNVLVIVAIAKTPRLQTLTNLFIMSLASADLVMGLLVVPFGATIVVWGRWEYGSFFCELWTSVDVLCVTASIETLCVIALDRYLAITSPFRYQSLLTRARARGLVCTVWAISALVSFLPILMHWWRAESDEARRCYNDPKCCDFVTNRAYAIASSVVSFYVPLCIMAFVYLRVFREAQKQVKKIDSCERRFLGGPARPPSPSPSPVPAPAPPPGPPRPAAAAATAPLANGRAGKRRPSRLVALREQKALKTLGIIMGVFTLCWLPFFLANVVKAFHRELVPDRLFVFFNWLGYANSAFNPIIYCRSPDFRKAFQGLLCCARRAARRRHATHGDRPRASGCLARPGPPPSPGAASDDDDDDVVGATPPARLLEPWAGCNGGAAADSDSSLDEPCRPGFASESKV
Chain of Delta-type opioid receptor (P41143 whole entry): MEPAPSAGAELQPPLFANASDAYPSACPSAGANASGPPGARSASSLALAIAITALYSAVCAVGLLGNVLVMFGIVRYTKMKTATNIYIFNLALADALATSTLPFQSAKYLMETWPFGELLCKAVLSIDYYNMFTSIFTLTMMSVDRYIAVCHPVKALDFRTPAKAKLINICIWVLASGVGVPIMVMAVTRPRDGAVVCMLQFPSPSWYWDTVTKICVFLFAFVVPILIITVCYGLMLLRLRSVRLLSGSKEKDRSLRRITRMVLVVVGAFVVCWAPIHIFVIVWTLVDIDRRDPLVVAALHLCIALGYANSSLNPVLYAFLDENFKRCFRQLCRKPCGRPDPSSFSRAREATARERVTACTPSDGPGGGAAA
Chain of Beta-2 adrenergic receptor (P07550 whole entry): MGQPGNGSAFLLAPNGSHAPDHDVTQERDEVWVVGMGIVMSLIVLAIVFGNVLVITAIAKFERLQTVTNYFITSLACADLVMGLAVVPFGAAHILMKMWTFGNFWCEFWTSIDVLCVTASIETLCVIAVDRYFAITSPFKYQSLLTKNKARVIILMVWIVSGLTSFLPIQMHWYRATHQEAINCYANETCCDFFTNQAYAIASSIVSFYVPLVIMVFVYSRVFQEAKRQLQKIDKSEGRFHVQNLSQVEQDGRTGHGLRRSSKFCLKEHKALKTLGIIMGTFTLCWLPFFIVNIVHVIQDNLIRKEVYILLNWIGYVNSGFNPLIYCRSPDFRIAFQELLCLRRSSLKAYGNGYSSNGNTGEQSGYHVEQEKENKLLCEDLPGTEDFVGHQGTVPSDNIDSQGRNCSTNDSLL
Chain of D(1A) dopamine receptor (P21728 whole entry): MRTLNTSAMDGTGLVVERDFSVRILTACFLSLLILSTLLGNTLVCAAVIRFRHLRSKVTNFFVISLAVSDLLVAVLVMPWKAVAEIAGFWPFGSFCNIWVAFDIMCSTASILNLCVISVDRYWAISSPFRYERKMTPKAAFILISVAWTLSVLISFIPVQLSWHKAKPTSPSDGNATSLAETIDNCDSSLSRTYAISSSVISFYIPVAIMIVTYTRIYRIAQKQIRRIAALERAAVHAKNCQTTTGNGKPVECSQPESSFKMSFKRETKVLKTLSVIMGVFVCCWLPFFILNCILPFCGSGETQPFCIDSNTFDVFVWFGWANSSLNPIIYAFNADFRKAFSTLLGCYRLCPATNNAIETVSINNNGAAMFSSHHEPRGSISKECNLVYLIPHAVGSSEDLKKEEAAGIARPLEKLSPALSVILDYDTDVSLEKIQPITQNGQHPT
Chain of D(2) dopamine receptor (P14416 whole entry): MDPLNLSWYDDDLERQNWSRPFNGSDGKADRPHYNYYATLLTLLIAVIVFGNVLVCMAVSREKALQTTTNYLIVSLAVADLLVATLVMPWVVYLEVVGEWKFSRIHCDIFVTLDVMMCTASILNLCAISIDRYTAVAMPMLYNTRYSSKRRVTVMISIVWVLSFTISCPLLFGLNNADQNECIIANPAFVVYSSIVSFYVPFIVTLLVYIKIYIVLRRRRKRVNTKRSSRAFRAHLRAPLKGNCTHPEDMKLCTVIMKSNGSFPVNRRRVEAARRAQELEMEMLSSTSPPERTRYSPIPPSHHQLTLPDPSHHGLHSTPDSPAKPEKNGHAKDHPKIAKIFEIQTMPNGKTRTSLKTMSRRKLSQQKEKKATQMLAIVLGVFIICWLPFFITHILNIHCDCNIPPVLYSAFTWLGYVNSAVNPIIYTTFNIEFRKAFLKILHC
Chain of D(1B) dopamine receptor (P21918 whole entry): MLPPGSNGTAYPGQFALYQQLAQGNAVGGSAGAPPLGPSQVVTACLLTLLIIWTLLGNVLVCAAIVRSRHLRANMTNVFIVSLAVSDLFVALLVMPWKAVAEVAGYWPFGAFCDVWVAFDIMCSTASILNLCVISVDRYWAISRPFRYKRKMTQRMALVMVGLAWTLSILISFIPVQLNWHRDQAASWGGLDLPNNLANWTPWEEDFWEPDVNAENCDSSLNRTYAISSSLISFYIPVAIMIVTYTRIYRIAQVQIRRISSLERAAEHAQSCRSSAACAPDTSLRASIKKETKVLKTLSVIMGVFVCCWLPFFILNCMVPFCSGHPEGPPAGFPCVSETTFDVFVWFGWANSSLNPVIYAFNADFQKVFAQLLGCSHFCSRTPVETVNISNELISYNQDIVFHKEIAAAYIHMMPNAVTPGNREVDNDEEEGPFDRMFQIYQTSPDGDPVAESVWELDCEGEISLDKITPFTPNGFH
Chain of Muscarinic acetylcholine receptor M3 (P20309 whole entry): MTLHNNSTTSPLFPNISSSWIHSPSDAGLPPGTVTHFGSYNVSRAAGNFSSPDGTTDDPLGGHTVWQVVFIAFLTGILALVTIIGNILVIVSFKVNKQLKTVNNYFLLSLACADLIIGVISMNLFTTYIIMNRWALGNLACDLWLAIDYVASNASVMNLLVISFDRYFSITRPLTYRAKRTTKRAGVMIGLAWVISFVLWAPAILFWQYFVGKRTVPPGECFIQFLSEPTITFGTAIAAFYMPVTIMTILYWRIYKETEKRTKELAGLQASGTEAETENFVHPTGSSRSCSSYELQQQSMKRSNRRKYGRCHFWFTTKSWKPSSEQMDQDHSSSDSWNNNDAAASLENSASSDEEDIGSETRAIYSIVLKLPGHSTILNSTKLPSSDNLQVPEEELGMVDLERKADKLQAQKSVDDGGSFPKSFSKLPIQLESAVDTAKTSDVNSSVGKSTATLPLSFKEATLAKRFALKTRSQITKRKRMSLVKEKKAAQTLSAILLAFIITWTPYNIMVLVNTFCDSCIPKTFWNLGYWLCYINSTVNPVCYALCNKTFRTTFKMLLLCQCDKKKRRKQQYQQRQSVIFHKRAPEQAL

For `COc1ccccc1N1CCN(CCCNC(=O)NN(Cc2ccc(F)cc2)c2ccccc2)CC1`, which Ki (D(2) dopamine receptor) is on record?
Its Ki is 0.14 µM.

What about the Ki (D(4) dopamine receptor [1]) of the same molecule?
The Ki was 0.00055 µM.

What about the Ratio Ki (Homo sapiens [2]) of the same molecule?
Its Ratio Ki is 250.

And the Ratio Ki (Homo sapiens [3])?
Its Ratio Ki is 200.

What about the Ki (D(1A) dopamine receptor) of the same molecule?
Its Ki is 0.36 µM.

And the Ki (D(1B) dopamine receptor)?
Its Ki is 1 µM.

What about the Ki [4] of the same molecule?
The Ki was 0.0016 µM.

What about the Ki [5] of the same molecule?
Its Ki is greater than 50 µM.

And the Ki [6]?
The Ki was 4.5 µM.

What about the Ki [7] of the same molecule?
Its Ki is 19 µM.

And the Ki [8]?
Its Ki is 37 µM.

And the Ki [9]?
The Ki was 0.034 µM.

What about the Ratio Ki (Homo sapiens [10]) of the same molecule?
Its Ratio Ki is 2.9.

What about the EC50 (D(4) dopamine receptor [11]) of the same molecule?
The EC50 was 0.5 µM.

What about the IC50 (D(4) dopamine receptor [12]) of the same molecule?
The IC50 was 0.62 µM.

And the Activity [13]?
Its Activity is “inactive”.
